Laboratory results taken from ChEMBL document CHEMBL1122613, “A water-soluble cholesteryl-containing trisgalactoside: synthesis, properties, and use in directing lipid-containing particles to the liver” (J Med Chem, 1984).

Tests used:
[1] = [125I]- uptake in liver after perfusion on administration of 0.65 nmol of compound/ug of [125I]- LDL protein in rats preinjected with Glc-N-Ac 110 mg; assay type: ADME, tissue-based; details: rat, in vivo
In short: (§1)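 110 mg 2-acetamido-2-deoxygalacto- or -glucopyranose was injected iv 1 min before the 125I-LDL, which had been preincubated 10 min at room temperature with compound (13 μg per 20 μg LDL-protein). Rats were pentobarbital-anesthetized males. Blood was taken at 10 min, and the liver was perfused with Ca2+-free Hanks and excised. Samples were γ-counted; blood totals assume 4 mL serum/100 g body weight; values are % injected dose.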

Rattus norvegicus [2] = assay: Amount of [125I]- remaining in blood 10 min after administration of 0.25 nmol of compound/ug of [125I]- LDL protein; assay type: ADME, organism-based
In short: (§2)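 Human LDL (d 1.019–1.063) was labeled with 125I. 20 μg LDL-protein was mixed with 0, 5 or 13 μg compound in water for 10 min at room temperature, then given iv to pentobarbital-anesthetized male rats. At 10 min, blood was taken by aortic puncture and the liver perfused via the portal vein (Ca2+-free Hanks, 14 mL/min, 8 min), then excised. Samples were γ-counted; results are % injected dose.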

Rattus norvegicus [3] = assay: Amount of [125I]- remaining in blood 10 min after administration of 0.65 nmol of compound/ug of [125I]- LDL protein in rats preinjected with Gal-N-Ac 110 mg; assay type: ADME, organism-based; details: in vivo; in short: as §1
Rattus norvegicus [4] = species: Rattus norvegicus; assay: Amount of 14C remaining in blood 120 min after injection of 0 mol of [14C]- sucrose containing liposomes with compound; assay type: ADME, organism-based; details: 2 h
[5] = [125I]- uptake in liver after perfusion on administration of 0 nmol of compound/ug of [125I]- LDL protein; assay type: ADME, tissue-based; details: rat; in short: as §2
Rattus norvegicus [6] = assay: Amount of [125I]- remaining in blood 10 min after administration of 0.65 nmol of compound/ug of [125I]- LDL protein; assay type: ADME, organism-based; in short: as §2
[7] = [125I]- uptake in liver after perfusion on administration of 0.65 nmol of compound/ug of [125I]- LDL protein in rats preinjected with Gal-N-Ac 110 mg; assay type: ADME, tissue-based; details: rat, in vivo; in short: as §1
Rattus norvegicus [8] = assay: Amount of [125I]- remaining in blood 10 min after administration of 0 nmol of compound/ug of [125I]- LDL protein; assay type: ADME, organism-based; in short: as §2
[9] = 14C uptake in liver after perfusion on administration of 0.1 mol of [14C]- sucrose containing liposomes with compound; assay type: ADME; details: rat
[10] = 14C uptake in liver after perfusion on administration of 0 mol of [14C]- sucrose containing liposomes with compound; assay type: ADME; details: rat
Rattus norvegicus [11] = assay: Amount of [125I]- remaining in blood 10 min after administration of 0.65 nmol of compound/ug of [125I]- LDL protein in rat preinjected with Glc-N-Ac 110 mg; assay type: ADME, organism-based; details: in vivo; in short: as §1
Rattus norvegicus [12] = assay: Amount of [125I]- remaining in blood 10 min after administration of 0.05 nmol of compound/ug of [125I]- LDL protein; assay type: ADME, organism-based
[13] = [125I]- uptake in liver after perfusion on administration of 0.05 nmol of compound/ug of [125I]- LDL protein; assay type: ADME, tissue-based; details: rat
[14] = [125I]- uptake in liver after perfusion on administration of 0.65 nmol of compound/ug of [125I]- LDL protein; assay type: ADME, tissue-based; details: rat; in short: as §2
Rattus norvegicus [15] = species: Rattus norvegicus; assay: Amount of 14C remaining in blood 120 min after injection of 0.1 mol of [14C]- sucrose containing liposomes with compound; assay type: ADME, organism-based; details: 2 h
[16] = [125I]- uptake in liver after perfusion on administration of 0.25 nmol of compound/ug of [125I]- LDL protein; assay type: ADME, tissue-based; details: rat; in short: as §2

## CC(C)CCC[C@@H](C)[C@H]1CC[C@H]2[C@@H]3CC=C4C[C@@H](OC(=O)CCC(=O)NCC(=O)NC(CO[C@@H]5O[C@H](CO)[C@H](O)[C@H](O)[C@H]5O)(CO[C@@H]5O[C@H](CO)[C@H](O)[C@H](O)[C@H]5O)CO[C@@H]5O[C@H](CO)[C@H](O)[C@H](O)[C@H]5O)CC[C@]4(C)[C@H]3CC[C@]12C
[1]
  Activity: 39%
Rattus norvegicus [2]
  Activity: 57%
Rattus norvegicus [3]
  Activity: 94%
Rattus norvegicus [4]
  Activity: 82%
[5]
  Activity: 1.9%
Rattus norvegicus [6]
  Activity: 23%
[7]
  Activity: 3.2%
Rattus norvegicus [8]
  Activity: 97%
[9]
  Activity: 48%
[10]
  Activity: 3%
Rattus norvegicus [11]
  Activity: 27%
Rattus norvegicus [12]
  Activity: 96%
[13]
  Activity: 2%
[14]
  Activity: 41%
Rattus norvegicus [15]
  Activity: 48%
[16]
  Activity: 33%
